In test [1] the target is T1, Disintegrin and metalloproteinase domain-containing protein 17 (Homo sapiens, UniProt P78536). The test is described as follows: Inhibition of human TACE after 5 mins.
In test [2] the target is T2, Matrix metalloproteinase-9 (Homo sapiens, UniProt P14780). The test is described as follows: Inhibition of human MMP-9 using NFF-2 as substrate after 90 mins.
The target in test [3] is T3, Stromelysin-1 (Homo sapiens, UniProt P08254). The test is described as follows: Inhibition of human MMP-3 using NFF-2 as substrate after 30 mins.
Target sequence in this assay (P08254 whole entry): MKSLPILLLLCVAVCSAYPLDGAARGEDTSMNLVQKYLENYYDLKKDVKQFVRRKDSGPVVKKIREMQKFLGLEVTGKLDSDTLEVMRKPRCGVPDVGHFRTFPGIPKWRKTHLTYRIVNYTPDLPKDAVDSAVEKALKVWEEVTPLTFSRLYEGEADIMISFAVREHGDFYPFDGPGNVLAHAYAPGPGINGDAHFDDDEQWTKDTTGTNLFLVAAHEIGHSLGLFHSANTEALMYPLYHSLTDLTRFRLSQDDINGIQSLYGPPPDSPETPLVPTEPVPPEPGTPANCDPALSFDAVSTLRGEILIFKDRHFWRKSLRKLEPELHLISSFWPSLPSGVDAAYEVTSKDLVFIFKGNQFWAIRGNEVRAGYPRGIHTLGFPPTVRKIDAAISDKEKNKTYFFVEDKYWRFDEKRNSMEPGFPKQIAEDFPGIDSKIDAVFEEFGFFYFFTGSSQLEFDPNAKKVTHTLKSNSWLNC
In test [4] the target is T4, Interstitial collagenase (Homo sapiens, UniProt P03956).
T4 sequence (P03956 whole entry): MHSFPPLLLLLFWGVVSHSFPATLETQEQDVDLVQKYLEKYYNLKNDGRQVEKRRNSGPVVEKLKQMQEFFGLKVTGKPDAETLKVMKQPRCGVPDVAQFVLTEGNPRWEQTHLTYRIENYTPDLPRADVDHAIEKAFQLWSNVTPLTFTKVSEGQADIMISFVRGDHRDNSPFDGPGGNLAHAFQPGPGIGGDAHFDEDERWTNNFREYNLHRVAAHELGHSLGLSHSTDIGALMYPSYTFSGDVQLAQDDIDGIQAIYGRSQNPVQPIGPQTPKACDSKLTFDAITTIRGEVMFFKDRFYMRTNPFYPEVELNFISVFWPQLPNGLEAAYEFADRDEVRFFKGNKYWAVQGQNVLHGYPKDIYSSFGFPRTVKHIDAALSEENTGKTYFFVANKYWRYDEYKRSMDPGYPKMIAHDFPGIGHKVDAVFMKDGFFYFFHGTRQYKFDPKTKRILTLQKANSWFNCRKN
In words: Inhibition of human MMP-1 using DNP-Pro-Cha-Gly-Cys(Me)-His-Ala-Lys(n-Me-Abz)-NH2 as substrate after 40 mins.

For test [5], the target named is T5, A disintegrin and metalloproteinase with thrombospondin motifs 5 (Homo sapiens) (UniProt Q9UNA0).
T5 sequence (whole entry): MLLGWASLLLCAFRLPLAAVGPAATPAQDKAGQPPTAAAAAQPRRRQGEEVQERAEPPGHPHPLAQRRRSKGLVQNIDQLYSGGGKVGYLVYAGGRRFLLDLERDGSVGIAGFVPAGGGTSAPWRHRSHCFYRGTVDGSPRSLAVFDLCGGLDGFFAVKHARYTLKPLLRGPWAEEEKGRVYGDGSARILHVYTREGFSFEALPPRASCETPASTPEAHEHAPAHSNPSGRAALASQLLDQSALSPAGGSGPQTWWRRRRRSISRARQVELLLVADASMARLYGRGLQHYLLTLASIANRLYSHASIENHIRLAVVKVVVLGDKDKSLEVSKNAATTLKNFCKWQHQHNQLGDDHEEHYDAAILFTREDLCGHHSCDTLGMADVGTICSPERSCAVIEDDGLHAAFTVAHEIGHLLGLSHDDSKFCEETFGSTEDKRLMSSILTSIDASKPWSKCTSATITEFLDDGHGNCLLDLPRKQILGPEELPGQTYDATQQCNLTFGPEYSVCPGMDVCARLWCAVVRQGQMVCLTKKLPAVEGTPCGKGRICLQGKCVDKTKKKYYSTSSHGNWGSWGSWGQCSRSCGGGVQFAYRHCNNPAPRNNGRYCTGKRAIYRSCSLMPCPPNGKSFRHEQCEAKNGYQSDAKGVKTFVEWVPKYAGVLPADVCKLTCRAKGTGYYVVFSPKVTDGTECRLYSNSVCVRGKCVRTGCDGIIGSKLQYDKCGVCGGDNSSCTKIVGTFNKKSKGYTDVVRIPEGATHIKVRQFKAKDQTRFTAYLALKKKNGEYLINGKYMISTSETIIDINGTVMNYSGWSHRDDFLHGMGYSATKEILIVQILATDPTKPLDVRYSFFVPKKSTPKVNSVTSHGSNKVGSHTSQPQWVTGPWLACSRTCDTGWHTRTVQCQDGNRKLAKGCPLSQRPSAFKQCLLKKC
The test is described as follows: Inhibition of human recombinant ADAMTS-5 using bovine articular aggrecan as substrate incubated 20 mins prior to substrate addition measured after 48 hrs by spectrophotometry. The method, boiled down: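 ADAMTS-5 (3.4 µL of 600 nM stock) was pre-incubated 20 min at 37 °C with compound or 4% DMSO vehicle in Tris/NaCl/CaCl₂/Brij35, pH 7.5. Bovine articular aggrecan (50 µg/mL final) was added for 48 h at 37 °C, then stopped with EDTA. Samples were bound to PVDF and digested with chondroitinase ABC and keratanase. The ARGSVIL neoepitope was detected by BC-3 ELISA with TMB, read at 450 nm.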

Test [6] has as its target T1, Disintegrin and metalloproteinase domain-containing protein 17. The test is described as follows: Inhibition of human TACE at 10 uM after 5 mins.
In test [7] the target is Collagenase 3 (Homo sapiens, UniProt P45452). In words: Inhibition of human MMP-13 after 10 mins.
The target in test [8] is T2, Matrix metalloproteinase-9. In words: Inhibition of human MMP-9 using NFF-2 as substrate at 10 uM after 90 mins.
Test [9] has as its target Macrophage metalloelastase (Homo sapiens, UniProt P39900). The test is described as follows: Inhibition of human MMP-12 after 60 mins.
Test [10] has as its target Neutrophil collagenase (Homo sapiens, UniProt P22894). The test is described as follows: Inhibition of human MMP-8 using Mca-Pro-Cha-Gly-Nva-His-Ala-Dpa-NH2 as substrate after 120 mins.
In test [11] the target is T3, Stromelysin-1. In words: Inhibition of human MMP-3 using NFF-2 as substrate at 10 uM after 30 mins.
Target sequence in this assay (P08254 100-477 limits assumed): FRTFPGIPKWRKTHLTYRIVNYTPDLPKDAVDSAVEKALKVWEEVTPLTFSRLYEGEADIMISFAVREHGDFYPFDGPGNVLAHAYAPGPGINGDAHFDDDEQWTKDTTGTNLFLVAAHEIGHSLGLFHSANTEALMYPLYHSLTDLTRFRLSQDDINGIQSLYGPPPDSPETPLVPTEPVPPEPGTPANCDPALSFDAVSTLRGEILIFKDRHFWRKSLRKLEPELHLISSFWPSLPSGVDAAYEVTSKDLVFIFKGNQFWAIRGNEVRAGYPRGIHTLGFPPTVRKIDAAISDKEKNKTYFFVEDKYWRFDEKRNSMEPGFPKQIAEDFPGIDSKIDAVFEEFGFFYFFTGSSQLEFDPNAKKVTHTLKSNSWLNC
Test [12] deals with T6, Matrilysin (Homo sapiens, UniProt P09237).
T6 sequence (P09237 whole entry): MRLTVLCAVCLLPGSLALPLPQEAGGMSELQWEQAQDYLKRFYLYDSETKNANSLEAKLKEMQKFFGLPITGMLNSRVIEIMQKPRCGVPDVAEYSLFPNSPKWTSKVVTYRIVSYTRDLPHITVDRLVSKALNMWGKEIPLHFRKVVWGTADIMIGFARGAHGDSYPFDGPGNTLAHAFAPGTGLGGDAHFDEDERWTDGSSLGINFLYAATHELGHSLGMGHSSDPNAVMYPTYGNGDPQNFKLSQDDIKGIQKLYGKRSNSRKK
The test is described as follows: Inhibition of human MMP-7 after 45 mins.

For test [13], the target named is 72 kDa type IV collagenase (Homo sapiens, UniProt P08253). In words: Inhibition of human MMP-2 using NFF-2 as substrate at 10 uM after 90 mins.
Sequence of 72 kDa type IV collagenase (P08253 110-660 limits assumed): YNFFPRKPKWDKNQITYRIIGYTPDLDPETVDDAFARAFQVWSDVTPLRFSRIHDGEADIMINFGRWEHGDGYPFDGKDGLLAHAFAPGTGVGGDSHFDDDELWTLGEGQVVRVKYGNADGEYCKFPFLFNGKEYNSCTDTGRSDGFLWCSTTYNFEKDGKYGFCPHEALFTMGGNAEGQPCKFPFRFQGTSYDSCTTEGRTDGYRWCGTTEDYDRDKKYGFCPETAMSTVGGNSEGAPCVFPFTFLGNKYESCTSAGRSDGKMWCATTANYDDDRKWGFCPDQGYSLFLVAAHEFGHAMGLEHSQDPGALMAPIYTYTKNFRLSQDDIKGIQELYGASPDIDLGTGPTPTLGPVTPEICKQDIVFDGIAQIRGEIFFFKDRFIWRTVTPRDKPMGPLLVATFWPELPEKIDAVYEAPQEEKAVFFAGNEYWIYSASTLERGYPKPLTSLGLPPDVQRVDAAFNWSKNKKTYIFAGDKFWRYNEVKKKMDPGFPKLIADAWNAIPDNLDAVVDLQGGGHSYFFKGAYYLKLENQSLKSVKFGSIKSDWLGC
In test [14] the target is T7, Interstitial collagenase (Homo sapiens) (UniProt P03956).
T7 sequence (whole entry): T4 sequence (P03956 whole entry)
The test is described as follows: Inhibition of human MMP-1 using DNP-Pro-Cha-Gly-Cys(Me)-His-Ala-Lys(n-Me-Abz)-NH2 as substrate at 10 uM after 40 mins.

Test [15] deals with T8, A disintegrin and metalloproteinase with thrombospondin motifs 5 (Homo sapiens, UniProt Q9UNA0).
T8 sequence (Q9UNA0 whole entry): T5 sequence (whole entry)
The test is described as follows: Inhibition of human recombinant ADAMTS-5 using QTVTWPDMELPLPRNITEGEARGSVIL-TVKPIFEVSPSPL(biotinyl)K as substrate incubated 10 mins prior to substrate addition measured after 3 hrs by spectrophotometry.

The record followed here is ChEMBL document CHEMBL2434855, “Aggrecanase-2 inhibitors based on the acylthiosemicarbazide zinc-binding group” (Eur J Med Chem, 2013).

As usually defined, the IC50 is the concentration that gives 50% inhibition. By inhibition is commonly meant how much of the control response was suppressed.

Each structure is given as a SMILES string.

T2 sequence (P14780 whole entry): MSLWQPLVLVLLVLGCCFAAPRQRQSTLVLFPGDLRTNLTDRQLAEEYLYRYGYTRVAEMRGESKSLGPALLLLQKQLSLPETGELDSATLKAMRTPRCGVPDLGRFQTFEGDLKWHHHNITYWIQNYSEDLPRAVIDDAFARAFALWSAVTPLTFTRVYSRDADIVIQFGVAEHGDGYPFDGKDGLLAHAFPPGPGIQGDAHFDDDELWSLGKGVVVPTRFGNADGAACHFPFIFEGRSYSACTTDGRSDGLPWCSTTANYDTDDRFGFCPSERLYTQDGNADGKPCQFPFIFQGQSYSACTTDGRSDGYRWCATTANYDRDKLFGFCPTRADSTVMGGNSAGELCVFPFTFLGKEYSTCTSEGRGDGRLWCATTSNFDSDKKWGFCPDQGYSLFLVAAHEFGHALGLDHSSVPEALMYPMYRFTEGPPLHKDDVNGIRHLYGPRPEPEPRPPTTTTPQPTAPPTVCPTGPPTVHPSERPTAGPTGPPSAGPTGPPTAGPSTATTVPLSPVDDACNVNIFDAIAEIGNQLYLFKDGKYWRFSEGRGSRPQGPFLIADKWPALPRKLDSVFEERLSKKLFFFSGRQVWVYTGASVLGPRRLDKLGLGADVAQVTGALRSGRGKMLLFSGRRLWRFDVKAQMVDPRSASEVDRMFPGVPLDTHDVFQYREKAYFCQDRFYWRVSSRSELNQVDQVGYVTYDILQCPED
T1 sequence (P78536 whole entry, the tested form may be a part): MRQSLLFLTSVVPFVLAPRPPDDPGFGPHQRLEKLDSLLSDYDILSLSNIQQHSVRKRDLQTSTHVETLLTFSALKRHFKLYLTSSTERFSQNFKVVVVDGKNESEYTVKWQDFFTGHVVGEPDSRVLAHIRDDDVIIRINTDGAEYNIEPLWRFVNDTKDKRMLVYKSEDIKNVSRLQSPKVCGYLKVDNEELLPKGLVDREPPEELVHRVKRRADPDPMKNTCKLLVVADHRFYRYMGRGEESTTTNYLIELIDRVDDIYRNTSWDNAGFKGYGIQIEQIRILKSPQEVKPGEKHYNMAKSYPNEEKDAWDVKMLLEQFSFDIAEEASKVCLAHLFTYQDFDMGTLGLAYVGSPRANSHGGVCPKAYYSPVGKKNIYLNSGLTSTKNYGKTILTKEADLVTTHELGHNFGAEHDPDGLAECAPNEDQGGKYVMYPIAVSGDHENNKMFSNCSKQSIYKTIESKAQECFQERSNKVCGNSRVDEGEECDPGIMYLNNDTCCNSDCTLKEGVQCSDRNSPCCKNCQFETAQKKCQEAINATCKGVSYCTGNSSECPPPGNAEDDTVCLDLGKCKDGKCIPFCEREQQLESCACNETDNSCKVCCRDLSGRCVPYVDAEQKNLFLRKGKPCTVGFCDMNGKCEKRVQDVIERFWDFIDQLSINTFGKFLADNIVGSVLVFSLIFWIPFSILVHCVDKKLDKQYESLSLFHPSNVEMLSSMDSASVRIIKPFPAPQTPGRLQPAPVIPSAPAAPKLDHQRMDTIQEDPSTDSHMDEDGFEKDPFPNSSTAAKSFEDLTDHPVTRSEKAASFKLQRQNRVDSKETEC
Sequence of Macrophage metalloelastase (P39900 whole entry): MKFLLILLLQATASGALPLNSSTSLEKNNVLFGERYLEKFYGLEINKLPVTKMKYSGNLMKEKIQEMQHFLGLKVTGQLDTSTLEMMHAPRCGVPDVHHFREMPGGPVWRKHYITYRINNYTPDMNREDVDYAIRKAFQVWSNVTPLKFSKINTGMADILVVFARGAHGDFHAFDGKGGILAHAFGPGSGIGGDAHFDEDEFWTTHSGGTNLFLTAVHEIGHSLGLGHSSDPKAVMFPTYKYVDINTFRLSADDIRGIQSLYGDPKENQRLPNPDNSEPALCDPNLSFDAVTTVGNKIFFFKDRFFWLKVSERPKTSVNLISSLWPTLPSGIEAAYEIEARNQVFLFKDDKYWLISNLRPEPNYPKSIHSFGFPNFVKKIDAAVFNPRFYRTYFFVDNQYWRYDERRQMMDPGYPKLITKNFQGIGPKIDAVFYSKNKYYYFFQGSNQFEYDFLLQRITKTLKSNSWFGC
Sequence of Neutrophil collagenase (P22894 whole entry): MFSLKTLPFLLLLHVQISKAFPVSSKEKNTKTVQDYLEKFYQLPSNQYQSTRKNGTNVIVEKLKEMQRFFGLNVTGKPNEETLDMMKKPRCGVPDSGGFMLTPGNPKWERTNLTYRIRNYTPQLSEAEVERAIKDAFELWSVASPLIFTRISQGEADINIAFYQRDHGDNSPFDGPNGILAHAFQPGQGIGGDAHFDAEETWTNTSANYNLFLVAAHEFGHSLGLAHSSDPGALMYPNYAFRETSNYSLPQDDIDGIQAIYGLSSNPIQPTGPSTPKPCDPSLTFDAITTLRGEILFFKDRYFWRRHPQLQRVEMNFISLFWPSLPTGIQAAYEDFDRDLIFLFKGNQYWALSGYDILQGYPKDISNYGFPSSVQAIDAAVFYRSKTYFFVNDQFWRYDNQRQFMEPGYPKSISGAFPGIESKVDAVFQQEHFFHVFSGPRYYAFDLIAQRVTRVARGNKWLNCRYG

`O=C(COc1ccc(Cl)cc1)NNC(=S)NCCCCC1CCCCC1`: the IC50 in test [1] was greater than 10 µM; in [2] it was greater than 10 µM; in test [3], greater than 10 µM; in [4], greater than 10 µM; in test [7], greater than 100 µM; in [9], greater than 100 µM. Moreover, the IC50 in [10] was 47 µM; in [12], greater than 100 µM; in test [15] it was 0.17 µM. The inhibition result was “Dose-dependent effect” in test [5]; less than 10% in test [6]; less than 10% in test [8]; less than 10% in test [11]; less than 10% in test [13]; less than 10% in [14].
